# HNF4A DNA FP = change in binding of human HNF4 alpha to DNA; activity change, % at 10 µM; HNF4a-FITC DNA binding, fluorescence polarization, 1 h; 360,000 compounds, 0.3% hits; AID 1224865; in the data active means activity change above about 30%, passing the limit was not always enough
# NadD inh = NadD (S. aureus) enzyme inhibition; purified NadD enzyme, colorimetric absorbance read-out; inhibition, % at 20 µM; 360,000 compounds, 0.78% hits; in the data active means inhibition above about 26%
# PP1 counter = counter-screen for PP5 inhibitors: inhibitors of human PP1-alpha. purified PP1alpha, OMFP fluorescence. inhibition, % at 6.7 µM. P62136. AID 2235. 320,000 compounds, 0.9% hits;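 active means inhibition above the mean inhibition of all tested compounds plus 3 SD, computed separately for each screening campaign, cut at about 15% in these data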
# Target sequence (P62136 whole entry, looked up): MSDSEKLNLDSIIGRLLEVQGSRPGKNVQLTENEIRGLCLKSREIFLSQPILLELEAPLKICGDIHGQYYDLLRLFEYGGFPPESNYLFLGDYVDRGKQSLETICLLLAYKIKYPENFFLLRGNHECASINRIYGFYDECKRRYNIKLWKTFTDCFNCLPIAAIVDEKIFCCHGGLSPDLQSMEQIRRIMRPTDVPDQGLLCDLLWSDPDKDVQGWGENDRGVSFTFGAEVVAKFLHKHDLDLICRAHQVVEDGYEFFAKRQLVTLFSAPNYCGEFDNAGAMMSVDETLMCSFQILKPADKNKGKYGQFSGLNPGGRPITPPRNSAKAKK
# CSN deneddyl inh = inhibitors of human CSN-mediated cullin deneddylation. Q92905. Purified CSN, SCF-Nedd8-OG deneddylation, fluorescence polarization. inhibition, % at 12.5 µM. 360,000 compounds, 0.38% hits. AID 651999;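 active means pattern-corrected inhibition above about 35%, with an unprinted fluorescence ratio check between 0.5 and 1.5, limit read from the data, passing the limit was not always enough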;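 further: 0% = enzyme with substrate and 100% = substrate without enzyme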
#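 Test system: Human Csn5 produced in HEK293T cells | Compound: 12.5 µM single point | Times: 90 min, room temperature | Signal: Fluorescence polarization readout | Read-out basis: % inhibition of substrate cleavage by Csn5 | Controls: no-enzyme wells high, enzyme-with-substrate wells low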
# TPT1 inh = blocks Candida albicans tRNA 2'-phosphotransferase | recombinant caTPT1, FP RNA substrate dephosphorylation | inhibition, % at 5 µM | 300,000 compounds, 0.81% hits | AID 1962;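 active means inhibition above the mean of all tested compounds plus 3 SD, set per screening campaign, cut at about 24% in these data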;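 further: plate controls were DMSO alone for no effect and ferristatin control at 100 nM for full effect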
# Rpn11 block = Rpn11 (human) deubiquitinase inhibition; human 26S proteasome, Ub4-pepOG fluorescence polarization; 20S core pre-blocked with epoxomicin; 360,000 compounds, 0.59% hits; O00487; inhibition, % at 20 µM;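 active means inhibition at 20 µM, scaled to each plate's controls, above about 33%, limit read from the data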
# Target sequence (O00487 whole entry, looked up): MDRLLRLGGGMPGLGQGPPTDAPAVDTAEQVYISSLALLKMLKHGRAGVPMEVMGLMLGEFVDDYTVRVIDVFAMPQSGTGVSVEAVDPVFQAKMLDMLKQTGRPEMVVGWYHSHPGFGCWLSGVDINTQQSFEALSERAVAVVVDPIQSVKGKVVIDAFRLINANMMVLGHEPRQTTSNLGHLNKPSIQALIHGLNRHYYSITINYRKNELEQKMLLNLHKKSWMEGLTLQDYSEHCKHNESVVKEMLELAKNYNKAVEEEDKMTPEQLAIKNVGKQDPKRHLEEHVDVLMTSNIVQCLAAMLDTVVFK
# caTPT1 confirm = TPT1 (C. albicans) inhibition, confirmation | shares compounds with TPT1 inh | recombinant caTPT1, fluorescence polarization, RNase T1 coupled | inhibition, % at 5 µM | 2,400 compounds, 74% hits;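 active means inhibition above the primary screen limit, the mean inhibition of all tested compounds plus 3 SD, cut at about 25% in these data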
# RNase T1 inh = blocks Aspergillus oryzae RNase T1, a TPT1 counter-screen; shares compounds with TPT1 inh; RNase T1 cleavage, fluorescence polarization, 1536-well; inhibition, % at 5 µM; 2,400 compounds, 83% hits;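 active means inhibition above the solvent-only control well mean plus 3 SD, limit set per screening run, cut at about 23% in these data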;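 further: plate controls were DMSO wells with enzyme for no effect and wells without RNase T1 for full effect; inhibitors block cleavage so intact labeled substrate keeps polarization high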
# PP1 confirm = confirmation of human PP1 phosphatase inhibitors; shares compounds with PP1 counter; purified PP1alpha, OMFP substrate fluorescence; inhibition, % at 6.7 µM; 1,900 compounds, 52% hits; AID 2358;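 active means mean PP1 inhibition above a set limit taken from the earlier primary screen, cut at about 15% in these data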
# PP5 inh counter = counter-screen for PP1 inhibitors: human PP5 phosphatase inhibition. shares compounds with PP1 counter. purified PP5c, OMFP fluorescence. inhibition, % at 6.7 µM. 1,900 compounds, 4% hits. AID 2360;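 active means mean PP5 inhibition over triplicate wells above about 9.5% taken from the earlier PP1 screen, limit read from the data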
# Rpn11 confirm = confirmation of human proteasome Rpn11 inhibitors; shares compounds with Rpn11 block; purified human 26S proteasome, Ub4-pepOG fluorescence polarization; proteasome pretreated with epoxomicin; inhibition, % at 20 µM; 1,900 compounds, 29% hits; AID 602318
# MMP-2 inh = MMP-2 (human) inhibition counter-screen; inhibition, % at 20 µM; recombinant MMP-2, FRET peptide cleavage fluorescence; 1,900 compounds, 4% hits; shares compounds with Rpn11 block;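 further: human MMP-2 activated beforehand with APMA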
# Thrombin inh = blocks bovine thrombin, flagging nonselective RPN11 hits. shares compounds with Rpn11 block. bovine thrombin cleavage of Ub4-pepOG, fluorescence polarization. inhibition, % at 20 µM. 1,900 compounds, 13% hits. AID 602333;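 active means mean inhibition at least 40% at 20 µM, or signal 3 deviations below plate average, so some actives read negative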;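 further: plate controls were thrombin with DMSO for no effect and buffer wells lacking thrombin for full effect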
# * = called active by the depositor; nt = not tested or not shown; + = active, no number. Rows were chosen to be rich in hits. Some 2.7% of all compounds tested hit in one or more screens of this group. Unless noted, no stated cut-off is given here; in the data, active means inhibition above about 40%; inactive means the rest.
SMILES,HNF4A DNA FP,NadD inh,PP1 counter,CSN deneddyl inh,TPT1 inh,Rpn11 block,caTPT1 confirm,RNase T1 inh,Rpn11 confirm,MMP-2 inh,Thrombin inh,others
CCCCCCc1cc2cc(-c3nnc(-c4ccccc4OC)o3)c(=O)oc2cc1O,88,10,20*,87,97*,nt,97*,114*,nt,nt,nt,PP1 confirm=2;PP5 inh counter=-13
NC(=O)COC(=O)c1cc(=O)[nH]c2ccc(S(=O)(=O)Nc3ccc(F)cc3)cc12,0,0,4,-3,-2,-2,nt,nt,nt,nt,nt,
CCc1nc2ccccc2n1CC(=O)NC1CCS(=O)(=O)C1 (centres undefined),2,-2,nt,1,nt,-2,nt,nt,nt,nt,nt,
Cn1cnc2c(oc3ccccc32)c1=O,3,-1,-2,2,-1,-10,nt,nt,nt,nt,nt,
COC(=O)C1=C(C)N=c2s/c(=C/c3ccoc3)c(=O)n2C1c1ccccc1 (centres undefined),45*,24,4,58*,58*,107*,61*,73*,48*,-15,47*,
CCN1CCN(S(=O)(=O)c2ccc(C(=O)Nc3sc4c(c3C(N)=O)CCN(CC)C4)cc2)CC1,28,0,-2,16,96*,59*,115*,118*,2,-52,-2,
Cn1c(=O)c2cc(NC(=O)NCCc3cccs3)ccc2n1C/C=C/c1ccccc1,1,6,nt,-9,nt,4,nt,nt,nt,nt,nt,
COc1cc(/C=C/c2nc3ccccc3c(=O)[nH]2)cc(Br)c1O,35,0,1,38*,50*,109*,79*,78*,43*,-23,19,
COc1ccc2c(c1)cc(C(=O)N/N=C/c1c(O)c(C(=O)O)cc3ccccc13)n2C,27,9,35*,18,51*,nt,60*,65*,nt,nt,nt,PP1 confirm=30*;PP5 inh counter=1
CC1(c2nnnn2-c2ccc3c(c2)OCCO3)CCC(=O)N1CCc1ccc(O)cc1 (centres undefined),0,-2,nt,-3,nt,nt,nt,nt,nt,nt,nt,
COc1ccc(NC(=O)CN2C(=O)NC(C)(c3ccccc3)C2=O)cc1Cl (centres undefined),0,-11,-88,-3,-5,6,nt,nt,nt,nt,nt,PP1 confirm=1;PP5 inh counter=2
COC(=O)[C@]12CCCCC=C1N(CCc1ccc(OC)c(OC)c1)C(=O)[C@H](CC(=O)NCc1ccc(C)o1)C2,0,nt,nt,-2,nt,nt,nt,nt,nt,nt,nt,
COc1cccc(/C=C2\Oc3ccc(O)cc3C2=O)c1O,9,-1,-5,6,49*,44*,71*,79*,-6,-73,-13,
CCCCCCc1cc2cc(C(=O)Nc3ccccc3OC)c(=O)oc2cc1O,1,2,-1,0,-2,-3,nt,nt,nt,nt,nt,
Cc1ccccc1N=C1NC(=O)/C(=C/c2cccn2C)S1,22,2,7,5,38*,54*,28*,39*,40,5,44*,
O=C(COc1ccc(/C=N/NC(=O)c2ccncc2)cc1)Nc1ccc([N+](=O)[O-])cc1,3,4,-3,-3,-1,31,nt,nt,nt,nt,nt,
CCOC(=O)C1=C(C)N=c2s/c(=C\c3ccc(OCC(=O)O)c(OC)c3)c(=O)n2C1c1ccc(OC)cc1 (centres undefined),1,6,10,7,25*,41*,44*,53*,8,-51,11,
CCCC[C@@H]1CC2=C(C(=O)OC(C)(C)O2)[C@H](c2ccc(C(C)C)cc2)O1,2,-4,nt,0,nt,nt,nt,nt,nt,nt,nt,
O=C(NC1CCCCC1)c1ccc(-c2cn[nH]c2)c2ccoc12,-3,0,nt,-5,nt,1,nt,nt,nt,nt,nt,
CCOC(=O)Oc1c(OC)cc(C(=O)O[C@@H]2C[C@@H]3CN4CCc5c([nH]c6cc(OC)ccc56)[C@H]4C[C@@H]3[C@H](C(=O)OC)[C@H]2OC)cc1OC,32,10,20*,0,45*,40,42*,53*,nt,nt,nt,PP1 confirm=0;PP5 inh counter=5
COc1ccc(Nc2ccccc2N)cc1,35,3,3,5,37*,52*,27*,35*,26,-2,17,
Cc1cc(C(=O)Cn2nc(C(=O)O)c3ccccc3c2=O)c(C)n1CCc1ccc(F)cc1,-4,-4,24*,1,2,3,nt,nt,nt,nt,nt,PP1 confirm=22*;PP5 inh counter=-3
CC(=O)c1ccc(N2CCN(CC(=O)N(C3CC3)C3CCS(=O)(=O)C3)CC2)c(F)c1 (centres undefined),-1,5,-3,-2,nt,7,nt,nt,nt,nt,nt,
CCCCCCCCCCOC(=O)Cn1c(COc2cccc(C)c2)[n+](C)c2ccccc21,4,11,42*,3,4,40*,nt,nt,9,-3,-33,PP1 confirm=16*;PP5 inh counter=4
CCN1C(=S)SC(=O)C1=C1C=C(C)N(Cc2ccco2)C(C)=C1,36,15,0,17,163*,46*,126*,131*,2,4,34,
SMILES,HNF4A DNA FP,NadD inh,PP1 counter,CSN deneddyl inh,TPT1 inh,Rpn11 block,caTPT1 confirm,RNase T1 inh,Rpn11 confirm,MMP-2 inh,Thrombin inh,others
Cc1cccc(N2CCN(C(=O)c3ccc4c(c3)NC(=O)C(CSCc3cccc(F)c3)N4)CC2)c1C (centres undefined),nt,nt,23*,nt,134*,nt,131*,125*,nt,nt,nt,PP1 confirm=29*;PP5 inh counter=-2
COc1cccc(C#CC2=CC(=O)C[C@H](c3ccc(F)cc3)C2)c1,3,2,nt,2,nt,-1,nt,nt,nt,nt,nt,
COc1cc2c3c(c1)c(C1=NC(=S)NC1=O)c(O)n3C(C)(C)C=C2C,6,-2,-3,4,-4,1,nt,nt,nt,nt,nt,
COc1ccccc1NS(=O)(=O)c1cc([N+](=O)[O-])ccc1N/N=C/c1c[nH]c2ccccc12,72*,26,3,22,129*,47*,106*,107*,19,-37,9,
COc1ccc(NC(=O)/C=C/c2ccc(Br)o2)cn1,-18,8,0,27,-6,-30,nt,nt,nt,nt,nt,
FC(F)(F)c1cc(CCN2C(=S)NC[C@@H]2CC2CCCCC2)cc(C(F)(F)F)c1,1,9,2,2,0,15,nt,nt,nt,nt,nt,

# High-throughput results: PubChem BioAssay, several laboratories
